ARNT-TACC3 inh: disrupts binding between human ARNT and TACC3. AlphaScreen His-ARNT PAS-B/GST-TACC3 binding, luminescence; TACC3 fragment carries E629A point mutation. hit rate 0.66% among 390,000. AID 623870. inhibition, % at 9.99 µM;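 active = mean inhibition of replicates at least 50% and at least half of replicates each reaching 50%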
CAL PDZ FP-1: human CAL PDZ-peptide interaction inhibition. hit rate 0.02% among 330,000. inhibition, % at 20 µM. purified CAL PDZ, TMR-peptide fluorescence polarization, 1 h. Q9HD26. AID 504414;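 active = highest replicate inhibition of at least 40%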
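material = purified tagged CAL PDZ domain construct (CerCALP) | buffer or medium = sodium phosphate/NaCl buffer pH 7.4 with TCEP, IgG, Thesit | reagent = TMR-labelled reporter peptide T*-PRC34 bound in PDZ groove | incubation = 1 h room-temperature incubation prior to read | measured by = fluorescence polarization (mP) | evaluation = percent inhibition from loss of millipolarization | control set = unlabelled peptide and DMSO controls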
CAL PDZ FP-2: blocks peptide binding to the human CAL PDZ domain; Q9HD26; purified CAL PDZ, TMR-peptide fluorescence polarization, 1 h; inhibition, % at 24.9 µM; hit rate 0.92% among 300,000; AID 602252;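 active = mean inhibition of at least 30% with at least half of replicates also reaching 30%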
A number is an active result. Hits are enriched below; roughly 1.2% of the tested compounds scored in any of these assays.

For Nc1[nH]c(N=NC(=O)c2ccccc2)c2ccccc12 the results were ARNT-TACC3 inh inactive and CAL PDZ FP-1 inactive.
`CCC(=O)N(C)C[C@H]1Oc2cc(-c3ccccc3F)ccc2S(=O)(=O)N([C@@H](C)CO)C[C@@H]1C` gave ARNT-TACC3 inh inactive.
O=C(c1cccnc1)N1CCCCN2[C@H](CO)[C@H](c3ccc(C#Cc4ccccc4)cc3)[C@@H]2C1 was read as ARNT-TACC3 inh inactive.
O=C(C1CC(=O)N(c2ccc3c(c2)OCCO3)C1)N1CCN(c2ccccc2)CC1 (stereo not given) was read as ARNT-TACC3 inh inactive, CAL PDZ FP-1 inactive and CAL PDZ FP-2 47.
`CC(=O)N(C)C[C@H]1Oc2ncc(-c3cncnc3)cc2C(=O)N([C@@H](C)CO)C[C@H]1C` gave ARNT-TACC3 inh inactive.
CCC(=O)N1[C@@H]2c3cccc(=O)n3C[C@@H]2[C@@H](CO)[C@@H]1C(=O)NCc1ccccc1F was read as ARNT-TACC3 inh inactive.
For CCCCOc1ccccc1N1CCN(CCCN2C(=O)C3CCCN3C2=O)CC1 (stereo not given) the results were ARNT-TACC3 inh inactive and CAL PDZ FP-2 32.5.
O=C(NC(=S)NC1CCCCC1)c1ccc(F)cc1 was read as ARNT-TACC3 inh inactive, CAL PDZ FP-1 inactive and CAL PDZ FP-2 44.
`O=C(CNCCc1ccccc1)N1CCc2ccccc2C1` gave ARNT-TACC3 inh inactive, CAL PDZ FP-1 inactive and CAL PDZ FP-2 45.
Screening C[C@@H]1CN([C@H](C)CO)C(=O)c2cccc(NC(=O)Nc3ccc(C(F)(F)F)cc3)c2O[C@@H]1CN(C)C returned ARNT-TACC3 inh inactive.
For C[C@@H]1CN([C@@H](C)CO)C(=O)Cc2cc(NC(=O)c3ccncc3)ccc2O[C@@H]1CN(C)C(=O)Nc1ccc(C(F)(F)F)cc1 the results were ARNT-TACC3 inh inactive.
Screening C=CCNC(=O)/C(=C/c1ccco1)NC(=O)c1ccc(Br)o1 returned ARNT-TACC3 inh inactive, CAL PDZ FP-1 inactive and CAL PDZ FP-2 inactive.
CO[C@@H]1CN(C)C(=O)c2ccc(NC(=O)C3CCC3)cc2OC[C@@H](C)N(C(=O)NC(C)C)C[C@@H]1C was read as ARNT-TACC3 inh inactive.
Screening Cc1ccc(NC(=O)c2ccc3snnc3c2)cc1 returned ARNT-TACC3 inh inactive, CAL PDZ FP-1 inactive and CAL PDZ FP-2 inactive.
`CCOC(=O)c1c(NC(=O)COC(=O)CNC(=O)c2ccco2)sc(C)c1C` gave ARNT-TACC3 inh inactive, CAL PDZ FP-1 inactive and CAL PDZ FP-2 inactive.
Screening N/C(=N\NS(=O)(=O)c1ccc(Cl)cc1)c1ccccn1 returned ARNT-TACC3 inh 43.4, CAL PDZ FP-1 inactive and CAL PDZ FP-2 inactive.
Cc1ccc(C(=O)N2CCN(c3ccccn3)CC2)cc1C was read as ARNT-TACC3 inh inactive, CAL PDZ FP-1 inactive and CAL PDZ FP-2 inactive.
O=S1(=O)N=C(N/N=C/c2cccs2)c2ccccc21 was read as ARNT-TACC3 inh 66 and CAL PDZ FP-1 inactive.
O=C(N/N=C/c1cc([N+](=O)[O-])ccc1O)C1CCCCC1 was read as ARNT-TACC3 inh 66.5, CAL PDZ FP-1 inactive and CAL PDZ FP-2 inactive.
Screening COc1cc(CN2CCNC(=O)C2CC(=O)NCCCN2CCOCC2)cc(OC)c1 (stereo not given) returned ARNT-TACC3 inh inactive, CAL PDZ FP-1 inactive and CAL PDZ FP-2 inactive.
CCN1CCN(c2ccc(S(=O)(=O)N3CCOCC3)cc2NC(=O)C2CCC(C(C)(C)C)CC2)CC1 (stereo not given) was read as CAL PDZ FP-1 inactive and CAL PDZ FP-2 72.7.
CC(C)NC(=O)Nc1ccc2c(c1)C(=O)N([C@@H](C)CO)C[C@@H](C)[C@H](CN(C)S(C)(=O)=O)O2 was read as ARNT-TACC3 inh inactive.
For COc1ccc(-c2ccnc3[nH]n(-c4ccccc4)c(=O)c23)cc1 the results were ARNT-TACC3 inh inactive, CAL PDZ FP-1 inactive and CAL PDZ FP-2 60.
CCOC(=O)N1CCN(C(=O)C2CCN(C(=O)c3ccc([N+](=O)[O-])cc3)CC2)CC1 was read as ARNT-TACC3 inh inactive, CAL PDZ FP-1 inactive and CAL PDZ FP-2 77.
Screening O=C(C[C@H]1CC[C@@H]2[C@H](COC[C@@H](O)CN2CCc2ccccc2)O1)NCc1ccccc1 returned ARNT-TACC3 inh inactive.
`O=C(N[C@H]1CC[C@@H](CCNS(=O)(=O)c2cccc(Cl)c2)O[C@H]1CO)c1ccc(F)cc1` gave ARNT-TACC3 inh inactive.
For COc1cc(-c2cc(C(=O)Nc3ccc(O)cc3)c3ccccc3n2)cc(OC)c1OC the results were ARNT-TACC3 inh inactive, CAL PDZ FP-1 inactive and CAL PDZ FP-2 inactive.
For CC(=O)N1CC[C@@H]2[C@H]1c1cc(-c3cccc(F)c3)ccc1N(C)[C@@H]2CO the results were ARNT-TACC3 inh inactive.
